Bioassay records from PubChem BioAssay.
Many of the other results were omitted from the sample, so hits are more common in it than they were.
GAA850 FXN act: activators of GAA850 frataxin (FXN) promoter; HEK293 lucGAA850 FXN promoter luciferase reporter, 24 h; percent of 10 µM SAHA response; activation, % at 6 µM; hit rate 0.56% among 360,000; AID 540364;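 active = activation above the average of all compounds screened plus 3 SD, cutoff fixed separately per campaign, cut at about 7.5% in these data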
UPR XBP1 act: adaptive UPR (XBP1) activation | CHO-XBP1 luciferase reporter, IRE1-XBP1 UPR activation, luminescence; percent of tunicamycin response, DMSO as zero | activation, % at 20 µM | hit rate 0.33% among 330,000 | AID 463104;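 active = versus positive control, 20 µM dose yields 30% or more activation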
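Material – CHO cell line with stable XBP1 luciferase reporter · Buffer or medium – F12 plus 10% FBS · Compound – single point, 20 µM final compound, 1% DMSO · Schedule – 16-18 h cell attachment at 37 °C, then 6 h compound exposure · Signal – Steady-Glo luminescence read · Benchmarks – high control tunicamycin 10 µg/mL final, low control DMSO vehicle only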
CHOP inhibitor: CHOP inhibition in unfolded protein response. inhibition, % at 10 µM. hit rate 3.8% among 220,000. AID 2732. CHO-K1 CHOP-promoter luciferase, tunicamycin-induced, 15-18 h;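 active = compounds that reduced the stress-induced luciferase reporter signal by more than about 70% of percent inhibition, limit read from the data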
CHOP UPR activ: activators of apoptotic arm of unfolded protein response (CHOP) | CHO-CHOP luciferase reporter, UPR activation, luminescence; percent of tunicamycin response over DMSO baseline | activation, % at 10 µM | hit rate 0.34% among 330,000 | AID 449763;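 active = at 10 µM dose, activation of 40% or more, normalized to positive control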
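assay system = CHO CHOP reporter cells | amount = 500 CHO-CHOP cells per well | buffer or medium = F12 with 10% FBS | incubation = 16-18 h cell attachment, then 6 h compound exposure, 37 °C | detection = luminescence read with Steady-Glo | read-out = percent activation relative to tunicamycin control | controls = tunicamycin high control, DMSO low control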
Numbers stand for hits; - = inactive; . = no result shown.

SMILES	GAA850 FXN act	UPR XBP1 act	CHOP inhibitor	CHOP UPR activ
CCOC(=O)c1nn(-c2ccc(OC)cc2)c(=O)c2c(N)scc12	-	-	-	-
CCCNC(=O)C1(C)CCN(C(=O)c2ccc(C)c(F)c2)C1 (centres undefined)	-	.	.	.
CCCSc1nc2c(cnn2-c2ccc(C)cc2)c(=O)[nH]1	-	-	-	-
CC1(C)CC(=O)C=C(c2n[nH]nc2-c2ccccc2)C1	-	.	.	.
COc1ccc(Nc2nc(=O)c3cc([N+](=O)[O-])ccc3s2)cc1	-	.	-	.
Cc1ccc(S(=O)(=O)Cc2ccc(C(=O)N3CCN(c4cc(C)ccc4C)CC3)o2)cc1	-	.	95	.
Oc1ccc(C(c2nnnn2C2CCCC2)N2CCc3ccccc3C2)cc1 (centres undefined)	-	-	88.1	-
O=C(N/N=C/c1ccncc1)C1CC1(c1ccccc1)c1ccccc1 (centres undefined)	-	-	-	-
O=C(CCCOc1ccc(Cl)cc1Cl)N/N=C/c1ccccc1O	-	-	84.9	-
Cc1cc(C)cc(N=Cc2c(O)c3ccccc3oc2=O)c1	-	-	-	-
COCCn1c(=S)[nH]c2cc(C(=O)NC3CCCCC3C)ccc2c1=O (centres undefined)	-	.	.	.
Cc1ccc(Nc2nc3ccccc3nc2-n2nc(C)cc2C)cc1	-	-	-	-
CC1(C)N=C(SCC(=O)Nc2ccc(Cl)cc2)C(c2ccccc2)=N1	-	-	78.4	-
Cc1ccc(S(=O)(=O)N2CC3(O)CN(C(=O)OC(C)C)N(C(=O)OC(C)C)CC3(OC(=O)NCc3ccccc3)C2)cc1 (centres undefined)	-	.	.	.
Cc1cc(-n2c(SCC(=O)NCc3cccs3)nc3n[nH]c(C)c3c2=N)ccc1Cl	-	-	81	-
Cn1c(=O)n(C)c2cc([N+](=O)[O-])c(N3CCN(S(=O)(=O)c4ccc(C(C)(C)C)cc4)CC3)cc21	-	-	75	-
COc1ccc(/C=N/NC(=O)c2csc(-n3nc(C)cc3C(F)(F)F)n2)cc1	-	-	79.1	-
CCc1cc(C(=O)Cc2ccccn2)c(O)cc1O	-	-	.	-
Cc1cc(OCC(=O)Nc2c(C(C)C)cccc2C(C)C)no1	-	.	.	.
CCOC(=O)c1cc(NC(=O)c2ccc(C)cc2)c(=O)oc1C(F)(F)F	-	-	-	-
COc1ccc(CCN(C(=O)C(F)(F)F)C(C(=O)NC2CCCCC2)c2cccs2)cc1 (centres undefined)	-	-	-	-
O=C(CSc1nc2c(cnn2-c2ccccc2)c(=O)[nH]1)c1ccc(Cl)cc1	-	-	91.5	-
COc1ccc2nc(NC(=O)CSc3nc(C)cc(C)n3)sc2c1	-	-	-	-
CCOc1cccc(CN2CCCC(N3CCN(c4cccc(Cl)c4)CC3)C2)c1O (centres undefined)	-	-	.	-
O=c1c(Cl)c(Cl)cnn1Cc1ccc(F)cc1	-	-	-	-
SMILES	GAA850 FXN act	UPR XBP1 act	CHOP inhibitor	CHOP UPR activ
Cc1c(C(=O)NCc2cccc(C(F)(F)F)c2)sc(=O)n1Cc1ccc(S(=O)(=O)N(C)C)cc1	-	.	.	.
CC(=O)Nc1ccc(OCc2cn(CC(=O)c3ccc(O)cc3)nn2)cc1	-	.	.	.
C=CCn1c(C)cc(C(=O)Cn2ncc(Cl)c(Cl)c2=O)c1C	-	.	75	.
C=CCn1c(C2CC2)n[nH]c1=S	-	-	-	-
CCOC(=O)C1=C(C)NC(C)=C(C(=O)OCC)C1c1cn(-c2ccccc2)nc1-c1ccco1	-	-	84	-
O=C(Nc1nc(-c2ccccc2)cs1)c1ccc2c(c1)S(=O)(=O)c1ccccc1C2=O	-	-	-	-
O=S(=O)(NCCCN1CCOCC1)c1ccc(Cl)s1	-	-	-	-
O=C(c1cc2ccccc2o1)N1CCN(Cc2nc3ccccc3s2)CC1	-	.	.	.
COc1cccc(C(=O)Nc2cccc3ccccc23)c1	-	-	.	-
COc1ccccc1NC(=O)Cn1nnc(-c2ccccc2NC(=O)c2cnccn2)n1	-	-	90	-
COc1cc(C(C)=O)ccc1OCC(O)CN(CCO)Cc1ccccc1 (centres undefined)	-	-	-	-
CNc1ncnc2c1ncn2[C@H]1CN(Cc2cccnc2)C[C@@H](CO)O1	-	.	.	.
CCOC(=O)CCc1c(C)nc(SCCCn2c(=O)[nH]c3ccccc32)c(C#N)c1C	-	-	83	-
COc1ccc(OC)c(/C(O)=C/C(=O)C(=O)Nc2cc(C)ccc2OC)c1	-	-	-	-
COc1cccc(C(O)c2nc(-c3cccc(CO)c3)cs2)c1 (centres undefined)	-	.	.	.
Cc1ccccc1Cn1c(=O)n(Cc2ccco2)c(=O)c2ccccc21	-	-	88	-
COc1cc(C(=O)Nc2cccc(-c3nc4cc(C)ccc4o3)c2)cc(OC)c1OC	-	-	75	-
CCOc1ccc2nc(SCC(=O)NC(=O)NCc3ccco3)sc2c1	-	-	75	-
CC(C)COc1ccc(CSCCNC(=S)Nc2ccccc2)cc1	-	-	83.4	-
O=C(NCC1OCCc2ccccc21)c1ccc(NC(=O)c2ccc(Cl)cc2Cl)cc1 (centres undefined)	-	-	98	-
COc1cccc(-c2cnc3c(NC(C)=O)cc(-c4cccc(C(=O)NCCO)c4)cn23)c1	-	.	.	.
Cc1ccc(N2CCN(C(=O)c3ccccc3F)CC2)c(C)c1	-	-	93	-
O=C1Nc2ccccc2Oc2cc([N+](=O)[O-])ccc21	-	-	74	-
COCCn1c(C)cc(C2=NNC(=NC3CC3)SC2)c1C	-	-	103.2	-
COc1ccc(-c2n(CC(=O)OC3CC(C)CCC3C(C)C)c3ccccc3[n+]2C)cc1 (centres undefined)	-	.	87	.
SMILES	GAA850 FXN act	UPR XBP1 act	CHOP inhibitor	CHOP UPR activ
Cc1cccc(Nc2nc(N)c([N+](=O)[O-])c(NCc3ccco3)n2)c1	-	-	96	-
CC(C)n1c(SCCCc2ccccc2)nc2c1c(=O)[nH]c(=O)n2C	-	.	97	.
OCC1(Cc2cccc(Cl)c2)CCCN(Cc2ccc(F)c(F)c2)C1 (centres undefined)	-	-	.	-
C[C@H]1CN([C@@H](C)CO)S(=O)(=O)c2ccc(-c3ccccc3)cc2O[C@H]1CN(C)C(=O)C1CCC1	-	.	.	.
OC(CCN1CCOCC1)(c1ccc(Cl)cc1)C1CCCCC1 (centres undefined)	-	-	80.4	-
CC(C)(C)NC(=O)NC(=O)COC(=O)COc1ccc(Cl)cc1Cl	-	-	-	-
COC(=O)C[C@@H]1C[C@H]2c3cc(N(C)C)ccc3O[C@H]2[C@H](CO)O1	-	.	.	.
CC(C)(C)NC(=O)NC(=O)COc1ccc(Br)cc1Br	-	-	83	-
O=C(NC1CCCCC1)N1CCSC1=Nc1ccccc1	-	-	89	-
Cn1c(=O)[nH]c(=O)c2c1nc(CN1CCN(c3cccc(Cl)c3)CC1)n2CCc1ccccc1	-	-	82	-
C=CCn1c(COc2ccc(CC)cc2)nnc1SC/C(O)=C(\C#N)c1nc2ccccc2[nH]1	-	-	88	-
